# According to the RNAGym collection of RNA variant scans (doi:10.1126/science.aae0568):
# Fewer inactive variants are shown than the library holds.
# B1: tRNA (parent)
# chain: GUUCCGUUGGCGUAAUGGUAACGCGUCUCCCUCCUAAGGAGAAGACUGCGGGUUCGAGUCCCGUACGGAACG
# Variants of: B1
# Assay: yeast fitness relative to wild type (ratio to wild type); higher = fitter; tRNA-Arg(CCU), competitive growth, 37 C, YPD
# Summary of the method: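 Gene amplicons from the start population and from each of six end populations were read by 100-nucleotide paired-end sequencing. Those end populations came from pooled Saccharomyces cerevisiae strains carrying tRNA-Arg(CCU) gene variants at the native locus, competed in YPD at 37°C for 24 hours. Fitness relative to wild type was worked out from changes in genotype frequencies. Genotypes needed ≥ 100 starting reads, and estimates < 0.5 were set to 0.5.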
row,Variant,yeast fitness
1,GUCCCGUUGGCGUAAUGGUAGCGCGUCUCCCUCCUAAGGAGAAGACUGUGGGUUCGAGUCCCGUACGGAACG [U3C A21G C49U],1.02
2,GUUCCGUUGGCGUAAUGGUUACGCGUCUCCCUCGUAAGGAGGUGACUGCGGGUUCGAGUCCCGUACAGAACG [A20U C34G A42G A43U G67A],≤ 0.5
3,GUUCCGUUGGCGUAAUGGUAACGCGUCUCACUCCUAAGGAGAAGACUGCGGGUUUGAGUCCCGUACGGACCG [C30A C55U A70C],0.545
4,GUUCCGUUGGCGUAAUGGUAAGGCGUCUCGCUCCUAAGGAGAAGACCGCGGGUUCGAGUCCCGUACGGAACG [C22G C30G U47C],≤ 0.5
5,GUUCCGUUGGCGUAAUGGUAACGCGUCUCCCUCCUAAGGAGAAGAGUGCGGGCUCGAGUCCCGUACGGAACG [C46G U53C],0.903
6,GUUCCGUUGGCGUAAUGGUAAGGCGUCUCCCUCCUAAGGAGGAGACUGUGGGUUCGAGUCCCGUACGGAACG [C22G A42G C49U],0.712
7,GUUCCGUUGGCGUAAUGGUAACGCGUCUCCCUCCUAAGGAGAAGUCUGCGGGUUCGCGUCCCGUACGGAACG [A45U A57C],0.617
8,GUUGCGUUGGCGUAAUGGUAACGCGUCUCGCUACUAAGGAGAAGACUGCGGGUUCGAGUCCCGUACGGAACG [C4G C30G C33A],≤ 0.5
9,GUUCCGUUGGCGUAAUGGUAUCGCGUCUCCCUCCUAAGGAGAAGACUGCGGGUUUGAGUCCGGUACGGAACG [A21U C55U C62G],≤ 0.5
10,GUGCCGUUGGUGUAAUGGUAAAGCGUCUCCCUCCUAAGGAGAAGACUGCGGGUUCGAGUCCCGUACGGAACG [U3G C11U C22A],≤ 0.5
11,GCUCCGUUGGCGUAAUGGUAACACGUCUCCCUCCUAAGGAGAAGAUUGCGGGUUCGAGUCCCGUACGGAACG [U2C G23A C46U],0.528
12,GUUCCGUUGGCGUAAUGGUCACGCGUGUCCCUCCUAAGGAGAAGACUGCGGGUUCGCGUCCCGUACGGAACG [A20C C27G A57C],≤ 0.5
13,GUCCCGUUGGCGUAAUGGUAACGCGUCUCCCUCCUAAGGAGUAGUCUGCGGGUUCGAGUCCCGCACGGAACG [U3C A42U A45U U64C],0.885
14,GUUCCGUUGGCGUAAUGGUAUCGCGUCUCCCUCCUAAGGAGAAGACUGCGGGUUGGAGUCCCGUACGAACCG [A21U C55G G68A A70C],≤ 0.5
15,GUUCCGUUGGCGUAAUGGUAACGCGUCUCCCUCCUAAGGAGAAGACUGCGGGUUCAAGGCCCGUACGGAACG [G56A U59G],0.762
16,GUUCCGUUGGCGUAAUGGUAAGGCGUCUCCCUCCUAAGGAGAAGUCUGGGGGUUCGAGUCCCGUUCGGAACG [C22G A45U C49G A65U],≤ 0.5
17,GUUCCGUUGGCGAAAUGGUAACGCGUCUCCCUCCUACGGAGAAGACUGCGGGUUCAAGUCCCGUACGGAACG [U13A A37C G56A],≤ 0.5
18,GUUCCGUUGGCGUAAUGGUAAAGCGUCUCUCUCCUAAGGAGAAGACUGCGGGUUCGAGUCCCGUACGGAACG [C22A C30U],0.647
19,GUUCGGUUGGCGUGAUGGUAACGGGUCUCCCUCCUAAGGUGAAGACUCCGGGUUCGAGUUCCGUACGGCACG [C5G A14G C24G A40U G48C C60U A69C],0.601

row,Variant,yeast fitness
1,GUUCCGUUGGCGUAAUGGUAACGCGUCCCCCUCCUAAGGAGAAGACUGCGGGUUUGAGUCCCGUAGGGAACG [U28C C55U C66G],≤ 0.5
2,GCUCCGUUGGCGCAAUGGUAAGGUGUCUCCCUCCUAAGGAGAAGACUGCGGGUUCGAGUCACGUACGGAACG [U2C U13C C22G C24U C61A],≤ 0.5
3,GUUCGGUAGGCGUAAUGGUAACGCGUCUCCCUCCUAAGAAGAAGACUGCGGGUUUGAGUCCCGUACGGACCG [C5G U8A G39A C55U A70C],0.623
4,GUUCCGUUGGCGUAAUGGUAAAGCGUCUCCCUCCUAUGGAGAAGACUGCGGGUUCGAGUCCCGUAUGGAACG [C22A A37U C66U],≤ 0.5
5,GUUCGGGUGGCGUAAUGGUAACGCGUCUCCCUCCUUAGGAAAAGACUGGGGGUUCGAGUCCCGUACGGAACG [C5G U7G A36U G41A C49G],≤ 0.5
6,GUUCCGUUGGCGUAACGGUAACGCGUCUCCCUUCUCAGGAGAAGACUGCGGGUUCGAGUCCCGUACGGAACG [U16C C33U A36C],0.589
7,GUUCCGUUGGCGUAAUGGUAACGCGUCUCCCUCCUAAGGAGAAGACUGCGGGUCCGAGUCCAGUACGGAACG [U54C C62A],0.595
8,GUUCCGUUGGCGUAAUGGUAACGCGUCUCCCUCCUAAGGAGAAGACUGCGGGUUCCAGUCCCGUACAGACCG [G56C G67A A70C],0.527
9,GUUCCGUUGGCGUAAUGGUAACGCGUCUCCCUCCUAAGGAGAAGAAUGCGGGUUCGAGUCGCGUACGGGACG [C46A C61G A69G],0.551
10,GUUCCGUUGGCGUAAUGGUAACGUGCCUCCCUCCUAAGGAGAAGACUGCGGGUUCGAGUCCCGUCCGGAACG [C24U U26C A65C],0.695
11,GUUCCGUUGGCGCAAGGGUAACGCGUCUCCCUCCUAAGGAGAAGACUGCGGGUUCGAGUCCCGUACGGAUCG [U13C U16G A70U],0.595
12,GUUCAGUUGGCGUAAUGGAAACGCGUCUCCCUCCUAAGGAGAAGACUGCGGGUUCGUGUCCCGUACGGAACG [C5A U19A A57U],0.561
13,GUUCCGUUGGCGUAAUGGUAACGCGUCUCCCUCCUAAGGAGAAGACUGCGGGUUCGAGUCCGGUACGGAGCG [C62G A70G],0.752
14,GUUCCGUUGGCGUAAUGGUAACGCGCCUCCCUCUUAAGGAGAACACGGCGGGUUCGAGUCCCGUACGGAACG [U26C C34U G44C U47G],≤ 0.5
15,GUUUCGUUGGCGUAAUGGUUACGCGUGUCGCUCCUAAGGAGAGGACUGCGGGUUCGAGUCCCGUCCGCAACG [C4U A20U C27G C30G A43G A65C G68C],0.639
16,GUUACGUUGGCGUAAUGGAAACGCGUCUCCCUCCUAAGGAGAAGACUGCGGGUUCGAGUCCCGUACGGCACG [C4A U19A A69C],0.602
17,GAUCCGUUGGGGUAAUAGUUACGCGUCUCCCUGCUAACGAGAAGACUGCGGGUUCGAGUCCCGUACGGAACG [U2A C11G G17A A20U C33G G38C],≤ 0.5
18,GUUCCGUUGGCCUAAUGGUAACGCGUCUCCCUCCUAAGGACAAGACUGCGGGUUCGAGUCCCGUACGGAACG [G12C G41C],0.748
